Results taken from ChEMBL document CHEMBL1128264, “Second-generation leukotriene B4 receptor antagonists related to SC-41930: heterocyclic replacement of the methyl ketone pharmacophore” (J Med Chem, 1995).

Experiments:
Cavia porcellus [1] = test: In vivo activity for topical application using LTB4-induced […] intradermal chemotaxis assay.; type: functional
Homo sapiens [2] = organism: Homo sapiens; test: Tested for the ability to inhibit Leukotriene B4 (LTB4) induced chemotaxis. (Test compound added to upper and lower wells); type: functional, organism-based
Method in brief: (§1)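 Test compound is placed in both upper and lower wells. After 90 min at 37 °C, migrated cells in the lower well are Coulter-counted. Inhibition is computed after subtracting the HBSS random-migration mean.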

Homo sapiens [3] = organism: Homo sapiens; test: Tested for the ability to inhibit Leukotriene B4 (LTB4) induced degranulation.; type: functional, organism-based
Method in brief: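 Human neutrophils (3 × 10⁶ in 1 mL HBSS) pretreated with 5 μg cytochalasin B for 5 min at 37 °C, then with test compound for 7 min, then stimulated with 5 × 10⁻⁸ M LTB₄ for 2 min. MPO in pellet and supernatant read spectrophotometrically (o-dianisidine/peroxide). Release is expressed as percent of total MPO after subtracting basal.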

Mus musculus [4] = test: In vivo murine (intracolonic) SCOA-induced colitis activity of the compound.; type: functional
Method in brief: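 Mouse colitis induced under light anesthesia by a single intrarectal enema of 3% acetic acid. Test compound given intrarectally 1 h before and 1 h after instillation. Colonic MPO assessed at 24 h. ED50 is in mg/kg.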

Cavia porcellus [5] = test: In vivo guinea pig (oral) SCOA-induced colitis activity of the compound.
Cavia porcellus [6] = test: In vivo activity for oral administration using LTB4-induced guinea pig intradermal chemotaxis assay.
Cavia porcellus [7] = test: In vivo activity for intravenous administration using LTB4-induced guinea pig intradermal chemotaxis assay.
Leukotriene B4 receptor = Leukotriene B4 receptor (Homo sapiens, UniProt Q9NPC1+Q15722); test: Inhibition of Leukotriene B4 (LTB4) induced chemotaxis.; type: functional
[8] = biological target: T1, Leukotriene B4 receptor 1 (Homo sapiens, UniProt Q15722); test: Binding affinity for Leukotriene B4 (LTB4) receptor
T1 sequence (Q15722 whole entry): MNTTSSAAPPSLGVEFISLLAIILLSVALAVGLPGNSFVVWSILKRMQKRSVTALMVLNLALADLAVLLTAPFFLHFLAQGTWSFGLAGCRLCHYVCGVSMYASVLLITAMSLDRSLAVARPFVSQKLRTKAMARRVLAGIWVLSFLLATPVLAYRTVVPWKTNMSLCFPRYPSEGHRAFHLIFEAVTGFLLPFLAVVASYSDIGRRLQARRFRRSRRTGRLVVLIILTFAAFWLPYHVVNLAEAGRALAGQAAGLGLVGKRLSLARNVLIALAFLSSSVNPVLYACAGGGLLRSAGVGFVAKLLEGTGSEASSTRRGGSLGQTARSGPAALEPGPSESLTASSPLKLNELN
Method in brief: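 Human blood neutrophils (dextran sedimentation, Ficoll-paque, hypotonic lysis without BSA), 4 × 10⁶ cells with 0.6 nM [³H]LTB₄ ± test compound in 1 mL HBSS, 0 °C for 45 min; 30 μM NDGA present in some assays. Glass-fibre filtration with ice-cold HBSS washes.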

Cavia porcellus [9] = test: In vivo […] (oral) SCOA-induced colitis activity of the compound.; type: functional
Method in brief: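 Guinea pig colitis induced under light anesthesia by a single intrarectal enema of 4% acetic acid. Oral dosing 30 min before induction. Colonic MPO activity measured after 24 h. ED50 is in mg/kg.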

Homo sapiens [10] = organism: Homo sapiens; test: Inhibition of 12-(R)-hydroxyeicosatetraenoic acid (HETE)-induced chemotaxis; type: functional, organism-based
Homo sapiens [11] = organism: Homo sapiens; test: Inhibition of fMLP-induced degranulation in the PMN degranulation assay; type: functional, organism-based
Homo sapiens [12] = organism: Homo sapiens; test: Tested for the ability to inhibit Leukotriene B4 (LTB4) induced chemotaxis. (Test compound added to upper and lower wells.); type: functional, organism-based; method in brief: as §1
Homo sapiens [13] = organism: Homo sapiens; test: Inhibition of fMLP-induced chemotaxis; type: functional, organism-based
Canis lupus familiaris [14] = test: In vivo activity for oral administration using LTB4-induced canine intradermal chemotaxis assay.
HL-60 [15] = test: Inhibitory activity against LTB4 production in HL60s.; type: functional, cell-based; conditions: Homo sapiens
HL-60 [16] = test: Inhibitory activity against PGE-2 production in HL60s.; type: functional, cell-based; conditions: Homo sapiens
Homo sapiens [17] = organism: Homo sapiens; test: Inhibitory activity against LTB4 production in PMNs.; type: functional, organism-based
Homo sapiens [18] = organism: Homo sapiens; test: Potency against LTB4 binding to its receptor on eosinophils.; type: functional, organism-based
Homo sapiens [19] = organism: Homo sapiens; test: Potency against LTB4-induced eosinophil chemotaxis.; type: functional, organism-based
Homo sapiens [20] = organism: Homo sapiens; test: Inhibitory activity against HETE-induced chemotaxis; type: functional, organism-based
Mus musculus [21] = test: In vivo murine epidermal inflammation for topical application.; type: functional
Method in brief: (§2)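 PMA (25 μg) in acetone applied to the dorsal surface of one mouse ear, with vehicle on the other ear. Test compound applied topically with the PMA in acetone. At 18 h, ears were removed and weighed. Edema is weight gain versus the contralateral ear, and MPO was also assayed. ED50 is in mg.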

Canis lupus familiaris [22] = test: In vivo activity for intravenous administration using LTB4-induced canine intradermal chemotaxis assay.
Homo sapiens [23] = organism: Homo sapiens; test: Tested for the ability to inhibit Leukotriene B4 (LTB4) induced chemotaxis. Test compound added to upper and lower wells.; type: functional, organism-based; method in brief: as §1
[24] = biological target: T1, Leukotriene B4 receptor 1; test: Binding affinity towards Leukotriene B4 (LTB4) Receptor. Experiment conducted in the absence of NDGA.
Method in brief: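 Human neutrophils isolated with dextran sedimentation, Ficoll-paque and BSA-free hypotonic lysis. 4 × 10⁶ cells incubated with 0.6 nM [³H]LTB₄ ± test compound in 1 mL HBSS at 0 °C for 45 min, no NDGA. Bound ligand separated by glass-fibre filtration. Specific binding is total minus binding not displaced by 0.1 μM unlabeled LTB₄.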

Mus musculus [25] = test: Compound measured by topical application using Murine epidermal inflammation assay; type: functional; method in brief: as §2

CCCc1c(OCCCOc2ccc(C(C)=O)c(OC)c2CCC)ccc2c1OC(C(=O)O)CC2 (stereo not given) [SC-41390] gave an ED50 (Cavia porcellus [1]) of 340 ng, an IC50 (Homo sapiens [2]) of 832 nM and an IC50 (Homo sapiens [3]; Homo sapiens) of 920 nM. The ED50 (Mus musculus [4]; Mus musculus, read-out: ED50) was 28 mg/kg, the ED50 (Cavia porcellus [5]) was 20 mg/kg and the ED50 (Cavia porcellus [6]) was 1.7 mg/kg. The ED50 (Cavia porcellus [7]) was 0.5 mg/kg.
Compound CCCc1c(OCCCOc2ccc(-c3cc[nH]n3)c(OC)c2CCC)ccc2c1OC(C(=O)O)CC2 (stereo not given) has an IC50 (Leukotriene B4 receptor) of 1200 nM and an IC50 [8] of 610 nM.
Compound CCCc1c(OCCCOc2ccc(-c3cscn3)c(OC)c2CC2CC2)ccc2c1OC(C(=O)O)CC2 (racemic) has an ED50 (Cavia porcellus [1]) of 18 ng, an ED50 (Cavia porcellus [9]) of 2.3 mg/kg and an IC50 (Homo sapiens [10]) of 106 nM. The IC50 (Homo sapiens [11]) was 5900 nM, the IC50 (Homo sapiens [12]; Homo sapiens) was 67 nM and the IC50 (Homo sapiens [3]; Homo sapiens) was 48 nM. For the same compound, the ED50 (Mus musculus [4]; Mus musculus, read-out: ED50) was 7.1 mg/kg, the IC50 (Homo sapiens [13]) was 1410 nM and the ED50 (Canis lupus familiaris [14]) was 0.2 mg/kg.
CCCc1c(OCCCOc2ccc(-c3cocn3)c(OC)c2CCC)ccc2c1OC(C(=O)O)CC2 (stereo not given) gave an IC50 (Homo sapiens [3]; Homo sapiens) of 230 nM, an IC50 (Leukotriene B4 receptor) of 430 nM and an IC50 [8] of 100 nM.
CCCc1c(OCCCOc2ccc(-c3cscn3)c(OC)c2CC2CC2)ccc2c1OC(C(=O)O)CC2 (stereo in doubt; 35) gave an ED50 (Cavia porcellus [1]) of 70 ng, an ED50 (Cavia porcellus [9]) of 3.4 mg/kg and an IC50 (HL-60 [15]) of 660 nM. The IC50 (HL-60 [16]) was 928 nM, the IC50 (Homo sapiens [17]) was 520 nM and the IC50 (Homo sapiens [18]) was 2.6 nM. It also gave an IC50 (Homo sapiens [19]) of 9 nM, an IC50 (Homo sapiens [20]) of 106 nM and an IC50 (Homo sapiens [12]) of 89 nM. The IC50 (Homo sapiens [3]) was 57 nM, the ED50 (Mus musculus [4]) was 12 mg/kg and the ED50 (Mus musculus [21]) was 0.8 mg. For the same compound, the ED50 (Canis lupus familiaris [14]) was 0.74 mg/kg and the ED50 (Canis lupus familiaris [22]) was 0.02 mg/kg.
Compound CCCc1c(OCCCOc2ccc(-c3c[nH]cn3)c(OC)c2CCC)ccc2c1OC(C(=O)O)CC2 (stereo not given) has an IC50 (Leukotriene B4 receptor) of 1200 nM and an IC50 [8] of 520 nM.
CCCc1c(OCCCOc2ccc(-c3csc(SCc4ccccc4)n3)c(OC)c2CCC)ccc2c1OC(C(=O)O)CC2 (stereo not given) showed an IC50 (Leukotriene B4 receptor) of over 10000 nM and an IC50 [8] of 5800 nM.
CCCc1c(OCCCOc2ccc(-c3cscn3)c(OC)c2CCC)ccc2c1OC(C(=O)O)CC2 (stereo not given) showed an IC50 (Homo sapiens [3]; Homo sapiens) of 90 nM, an IC50 (Leukotriene B4 receptor) of 287 nM and an IC50 [8] of 93 nM.
CCCc1c(OCCCOc2ccc(-c3csc(S)n3)c(OC)c2CCC)ccc2c1OC(C(=O)O)CC2 (stereo not given) gave an IC50 (Homo sapiens [3]; Homo sapiens) of 1200 nM, an IC50 (Leukotriene B4 receptor) of 520 nM and an IC50 [8] of 890 nM.
In the case of CCCc1c(OCCCOc2ccc(C(N)=O)c(OC)c2CCC)ccc2c1OC(C(=O)O)CC2 (stereo not given), the IC50 (Homo sapiens [3]; Homo sapiens) is reported as 920 nM, the IC50 (Leukotriene B4 receptor) is reported as 350 nM and the IC50 [8] is reported as 140 nM.
Compound CCCc1c(OCCCOc2ccc(-c3cscn3)c(OC)c2CC2CC2)cccc1OCC(=O)O has an IC50 (Homo sapiens [23]) of 360 nM, an IC50 (Homo sapiens [3]; Homo sapiens) of 220 nM and an IC50 [24] of 15.5 nM.
With CCCc1c(OCCCOc2ccc(-c3cscn3)c(OC)c2CC2CC2)ccc2c1OC(C(=O)O)CC2 (stereo in doubt; -/-35) the ED50 (Cavia porcellus [1]) was 98 ng, the ED50 (Cavia porcellus [9]) was 5.9 mg/kg and the IC50 (Homo sapiens [3]) was 79 nM. For the same compound, the ED50 (Mus musculus [25]) was 0.98 mg and the ED50 (Mus musculus [4]) was 11.7 mg/kg.
CCCc1c(OCCCOc2ccc(-c3csc(N)n3)c(OC)c2CCC)ccc2c1OC(C(=O)O)CC2 (stereo not given) showed an IC50 (Leukotriene B4 receptor) of 1500 nM and an IC50 [8] of 320 nM.
In the case of CCCc1c(OCCCOc2ccc(-c3coc(C)n3)c(OC)c2CCC)ccc2c1OC(C(=O)O)CC2 (stereo not given), the IC50 (Leukotriene B4 receptor) is reported as over 10000 nM and the IC50 [8] is reported as 1100 nM.
With C=CCc1c(OCCCOc2ccc3c(c2CCC)OC(C(=O)O)CC3)ccc(-c2cscn2)c1OC (stereo not given) the IC50 (Homo sapiens [3]; Homo sapiens) was 23 nM, the IC50 (Leukotriene B4 receptor) was 110 nM and the IC50 [8] was 25 nM.
Compound CCCc1c(OCCCOc2ccc(-c3csc(SC)n3)c(OC)c2CCC)ccc2c1OC(C(=O)O)CC2 (stereo not given) has an IC50 (Leukotriene B4 receptor) of 18600 nM and an IC50 [8] of 2800 nM.
CCCc1c(OCCCOc2ccc(-c3c[nH]nn3)c(OC)c2CCC)ccc2c1OC(C(=O)O)CC2 (stereo not given) gave an IC50 (Homo sapiens [23]) of 88 nM, an IC50 (Homo sapiens [3]; Homo sapiens) of 130 nM and an IC50 [24] of 5.2 nM.
CCCc1c(OCCCOc2ccc(-c3c[nH]c(SCc4ccccc4)n3)c(OC)c2CCC)ccc2c1OC(C(=O)O)CC2 (stereo not given) showed an IC50 (Homo sapiens [23]) of 430 nM and an IC50 [24] of 750 nM.
In the case of CCCc1c(OCCCOc2ccc(-c3ccno3)c(OC)c2CCC)ccc2c1OC(C(=O)O)CC2 (stereo not given), the IC50 (Leukotriene B4 receptor) is reported as 1600 nM and the IC50 [8] is reported as 770 nM.
Compound CCCc1c(OCCCOc2ccc(-c3csc(OC)n3)c(OC)c2CCC)ccc2c1OC(C(=O)O)CC2 (stereo not given) has an IC50 (Leukotriene B4 receptor) of over 10000 nM and an IC50 [8] of 1150 nM.
In the case of CCCc1c(OCCCOc2ccc(-c3cscn3)c(OC)c2CC2CC2)ccc2c1OC(CCC(=O)O)CC2 (stereo not given), the IC50 (Homo sapiens [23]) is reported as 49 nM, the IC50 (Homo sapiens [3]; Homo sapiens) is reported as 7 nM and the IC50 [24] is reported as 12.3 nM.
CCCc1c(OCCCOc2ccc(-c3cscn3)c(OC)c2CCC)ccc2c1OC(CCC(=O)O)CC2 (stereo not given) was tested, and the IC50 (Homo sapiens [3]; Homo sapiens) was 70 nM, the IC50 (Leukotriene B4 receptor) was 1540 nM and the IC50 [8] was 26 nM.
